Experimental data collected from several papers.
Medium: Caco-2

| Structure (SMILES) | conditions | endpoint | value |
| --- | --- | --- | --- |
| CC(C)c1cccc2c(-c3ccccc3)cc(-c3ccc(-c4ccc(C(=O)O)cc4)[nH]3)nc12 | – | Papp B→A | 1.11 ×10⁻⁶ cm/s |
| CNC(=C[N+](=O)[O-])NCCSCc1ccc(CN(C)C)o1 | – | Papp B→A | 2 ×10⁻⁶ cm/s |
| O=c1c(O)c(-c2ccc(O)c(O)c2)oc2cc(O)cc(O)c12 | 1 mg/mL, pH 7.4 | Papp | 1.7 ×10⁻⁶ cm/s |
| CCCCN1C(=O)[C@@H]([C@@H](O)C2CCCCC2)NC(=O)C12CCN(Cc1ccc(Oc3ccc(C(=O)O)cc3)cc1)CC2.Cl | – | Papp | 1.6 ×10⁻⁶ cm/s |
| CCOC(=O)[C@@]12C[C@@H]1[C@@H](n1ccc3c(NC)nc(C#Cc4ccc(Cl)s4)nc31)[C@H](O)[C@@H]2O | 10 µM, 2 h, pH 7.4 | Papp B→A | 22.2 ×10⁻⁶ cm/s |
| CCC(=O)N[C@H]1Cc2cccc(C(=O)O)c2OB1O | 5 µM, 2 h, pH 7.4 | Papp B→A | 0.15 ×10⁻⁶ cm/s |
| Nc1nc2c(ncn2COCCO)c(=O)[nH]1 | 10 µM, 2 h, pH 7.4 | Papp B→A | 0.756 ×10⁻⁶ cm/s |
| COc1cc(Cl)c(C(=O)N[C@@H](CN[C@H]2CC[C@@H](N)CC2)Cc2ccc(C#N)cc2)cc1-c1ccc(CN[C@H](C)c2ccc(C)cc2)o1 | 2 µM, 2 h, pH 7.2 | Papp B→A | 1.1 ×10⁻⁶ cm/s |
| CNCc1cc(-c2ccccc2F)n(S(=O)(=O)c2cccnc2)c1 | – | Papp | 17.8 ×10⁻⁶ cm/s |
| Cn1c(=O)c2c(nc(S)n2C)n(C)c1=O | 10 µM, 2 h | Papp B→A | 3 ×10⁻⁶ cm/s |
| CC1=C2C(=O)O[C@@H](c3ccoc3)[C@]2(C)CCC1 | 1 mg/mL, 4 h, pH 7.4 | Papp | > 10 ×10⁻⁶ cm/s |
| CCC(C)n1ncn(-c2ccc(N3CCN(c4ccc(OCC5COC(Cn6cncn6)(c6ccc(Cl)cc6Cl)O5)cc4)CC3)cc2)c1=O (stereo not shown) | 1 µM, pH 7.4 | Papp | 1.5 to 2.5 ×10⁻⁶ cm/s |
| CC(C)NCC(O)COc1cccc2ccccc12 (stereo not shown) | – | Papp | 20 ×10⁻⁶ cm/s |
| O=c1c(O)c(-c2ccc(O)cc2)oc2cc(O)cc(O)c12 | 1 mg/mL, pH 7.4 | Papp | 1.17 ×10⁻⁶ cm/s |
| Nc1cc(N2CCCCC2)nc(N)[n+]1[O-] | 10 µM, 2 h, pH 7.4 | Papp B→A | 7.19 ×10⁻⁶ cm/s |
| CCN1C(=O)N(c2c(F)c(OC)cc(OC)c2F)Cc2cnc3[nH]c(CN4CCOCC4)cc3c21 | 50 µM | Papp | 11 ×10⁻⁶ cm/s |
